Data published in publication PMC7161550 (British Journal of Pharmacology, 2020).
Where two headings read alike, the source gives them in different places.

What was measured:
rat brain = experiment: Brain histopathology and behaviour in rats dosed 1 to 28 days; format: in vivo; settings: rat, 10, 30 or 100 mg·kg^−1·day^−1 p.o.
CYP2D6 = CYP2D6 (Homo sapiens, UniProt P10635); experiment: CYP inhibition, pooled human liver microsomes; format: in vitro ADME
Procedure, shortened: (§1)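 The rate of metabolite formation was measured; testosterone was one CYP3A4 substrate. Controls: solvent vehicle, enzyme-selective inhibitors, mechanism-based inhibitors. Analysis by HPLC with online radio-detection or LC/MS/MS.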

CYP2C9 = CYP2C9 (Homo sapiens, UniProt P11712); experiment: CYP inhibition, pooled human liver microsomes; format: in vitro ADME; settings: 0.33–99.2 μM, co‐ and pre‐incubation
Procedure, shortened: as §1

[1] = human, 2017, cited from earlier work
CYP1A2 = CYP1A2 (Homo sapiens, UniProt P05177); experiment: CYP inhibition, pooled human liver microsomes; format: in vitro ADME; settings: 0.33–99.2 μM, co‐ and pre‐incubation
Procedure, shortened: as §1

CYP2C8 = CYP2C8 (Homo sapiens, UniProt P10632); experiment: CYP inhibition, pooled human liver microsomes; format: in vitro ADME; settings: 0.33–99.2 μM, co‐ and pre‐incubation
Procedure, shortened: as §1

CaI‐PLA2 (PLA2G6) = CaI‐PLA2 (PLA2G6) (Rattus norvegicus, UniProt P97570); experiment: ABPP ex vivo, rat brain after oral BIA 10‐2474; format: in vivo
[2] = Protein binding to cell homogenates; format: in vitro ADME; settings: 500 μg·ml^−1 of protein

Chain of CYP2D6 (P10635 whole entry): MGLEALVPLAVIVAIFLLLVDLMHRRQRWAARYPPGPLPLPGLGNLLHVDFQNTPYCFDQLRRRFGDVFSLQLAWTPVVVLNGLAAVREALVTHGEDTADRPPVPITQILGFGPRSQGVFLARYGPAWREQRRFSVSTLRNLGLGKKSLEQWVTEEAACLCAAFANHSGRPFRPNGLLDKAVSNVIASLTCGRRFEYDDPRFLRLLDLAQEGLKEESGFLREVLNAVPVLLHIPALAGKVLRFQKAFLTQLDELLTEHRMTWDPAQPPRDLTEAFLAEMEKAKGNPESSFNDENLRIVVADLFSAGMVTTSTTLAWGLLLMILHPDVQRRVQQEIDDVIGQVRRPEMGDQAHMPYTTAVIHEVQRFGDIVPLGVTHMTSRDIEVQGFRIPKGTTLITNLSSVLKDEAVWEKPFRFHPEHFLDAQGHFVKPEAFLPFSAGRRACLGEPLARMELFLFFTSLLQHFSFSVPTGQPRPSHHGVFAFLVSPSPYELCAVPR
Chain of CaI‐PLA2 (PLA2G6) (P97570 whole entry): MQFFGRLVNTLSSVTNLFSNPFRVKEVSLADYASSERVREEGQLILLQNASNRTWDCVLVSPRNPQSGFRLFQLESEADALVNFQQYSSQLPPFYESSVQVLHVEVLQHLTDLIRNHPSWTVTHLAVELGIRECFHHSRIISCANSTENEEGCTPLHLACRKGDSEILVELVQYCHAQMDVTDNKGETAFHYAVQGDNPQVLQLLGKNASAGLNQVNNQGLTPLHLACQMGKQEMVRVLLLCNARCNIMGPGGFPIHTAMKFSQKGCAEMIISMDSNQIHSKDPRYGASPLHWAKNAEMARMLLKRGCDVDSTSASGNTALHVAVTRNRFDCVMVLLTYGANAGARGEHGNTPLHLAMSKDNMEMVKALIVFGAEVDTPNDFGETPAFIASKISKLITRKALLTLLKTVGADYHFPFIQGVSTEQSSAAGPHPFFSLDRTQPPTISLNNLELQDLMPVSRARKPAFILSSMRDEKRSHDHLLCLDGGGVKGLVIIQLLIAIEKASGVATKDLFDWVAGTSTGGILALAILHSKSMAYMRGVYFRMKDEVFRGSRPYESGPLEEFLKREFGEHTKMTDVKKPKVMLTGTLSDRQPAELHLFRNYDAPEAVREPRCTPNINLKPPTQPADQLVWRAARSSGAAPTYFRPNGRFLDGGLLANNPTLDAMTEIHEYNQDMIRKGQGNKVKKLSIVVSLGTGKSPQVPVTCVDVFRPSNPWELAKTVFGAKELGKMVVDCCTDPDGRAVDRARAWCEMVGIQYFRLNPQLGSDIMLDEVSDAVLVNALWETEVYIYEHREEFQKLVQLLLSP
Chain of CYP2C9 (P11712 whole entry): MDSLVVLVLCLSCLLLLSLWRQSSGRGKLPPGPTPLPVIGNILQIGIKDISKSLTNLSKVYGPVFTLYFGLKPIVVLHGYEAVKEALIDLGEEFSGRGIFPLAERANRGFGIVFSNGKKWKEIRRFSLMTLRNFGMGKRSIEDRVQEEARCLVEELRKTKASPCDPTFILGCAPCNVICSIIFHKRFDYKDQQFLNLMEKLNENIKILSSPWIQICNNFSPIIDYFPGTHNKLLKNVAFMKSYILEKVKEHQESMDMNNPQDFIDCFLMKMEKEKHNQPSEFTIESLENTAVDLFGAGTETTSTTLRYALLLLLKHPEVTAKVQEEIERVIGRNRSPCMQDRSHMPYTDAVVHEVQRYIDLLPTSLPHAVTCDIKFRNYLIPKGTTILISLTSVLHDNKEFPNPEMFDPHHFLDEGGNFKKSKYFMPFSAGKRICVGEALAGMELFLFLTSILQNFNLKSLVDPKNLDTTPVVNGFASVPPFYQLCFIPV
Chain of CYP2C8 (P10632 whole entry): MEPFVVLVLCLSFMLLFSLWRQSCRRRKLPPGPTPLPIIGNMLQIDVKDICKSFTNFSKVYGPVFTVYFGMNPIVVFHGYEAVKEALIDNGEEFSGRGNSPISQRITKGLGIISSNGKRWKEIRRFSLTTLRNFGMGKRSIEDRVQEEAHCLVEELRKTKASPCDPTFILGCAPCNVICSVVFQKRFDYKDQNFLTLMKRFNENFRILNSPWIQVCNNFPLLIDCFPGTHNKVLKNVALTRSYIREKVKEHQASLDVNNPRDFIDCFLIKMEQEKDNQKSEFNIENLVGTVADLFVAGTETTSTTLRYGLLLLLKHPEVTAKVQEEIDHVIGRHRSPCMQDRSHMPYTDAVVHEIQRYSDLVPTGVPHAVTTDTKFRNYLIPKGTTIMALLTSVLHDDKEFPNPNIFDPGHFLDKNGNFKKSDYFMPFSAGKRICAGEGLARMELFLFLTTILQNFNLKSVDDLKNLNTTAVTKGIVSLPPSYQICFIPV
Chain of CYP1A2 (P05177 whole entry): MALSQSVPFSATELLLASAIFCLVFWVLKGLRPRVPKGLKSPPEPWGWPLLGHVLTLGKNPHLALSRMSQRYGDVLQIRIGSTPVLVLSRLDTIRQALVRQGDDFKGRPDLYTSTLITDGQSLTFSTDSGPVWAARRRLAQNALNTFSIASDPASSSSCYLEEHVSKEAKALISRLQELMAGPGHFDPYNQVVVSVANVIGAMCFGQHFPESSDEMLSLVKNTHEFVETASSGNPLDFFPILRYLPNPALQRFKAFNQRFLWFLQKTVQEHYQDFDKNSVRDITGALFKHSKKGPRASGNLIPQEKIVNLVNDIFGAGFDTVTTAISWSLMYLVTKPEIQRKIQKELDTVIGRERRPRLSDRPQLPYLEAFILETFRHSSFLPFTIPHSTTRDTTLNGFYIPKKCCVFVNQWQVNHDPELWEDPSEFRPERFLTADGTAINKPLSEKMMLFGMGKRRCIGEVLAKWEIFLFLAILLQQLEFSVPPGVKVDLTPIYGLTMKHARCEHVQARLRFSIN

SMILES | brain histopathology (rat brain) | overt behavioural abnormalities during treatment (rat brain) | inhibition of CYP2D6 (CYP2D6; co‐incubation) | inhibition of CYP2D6 (CYP2D6; pre‐incubation with BIA 10‐2474) | inhibitory effect on CYP2C9 (CYP2C9) | maximum plasma exposure in the clinic ([1]; 50 mg ref Rocha et al.) | maximum plasma exposure in the clinic ([1]; 100 mg ref Rocha et al.) | inhibitory effect on CY1A2 (CYP1A2) | inhibitory effect on CYP2C8 (CYP2C8) | rats in which PLA2g6 was completely inhibited (CaI‐PLA2 (PLA2G6); 30 mg·kg^−1) | rats in which PLA2g6 was completely inhibited (CaI‐PLA2 (PLA2G6); 100 mg·kg^−1) | mean % free fraction ± SD [2]
CN(C(=O)n1cnc(-c2ccc[n+]([O-])c2)c1)C1CCCCC1 [BIA 10‐2474, 3‐(1‐(cyclohexyl (methyl)carbamoyl)‐1H‐imidazol‐4‐yl)pyridine 1‐oxide] | no abnormalities | none of the animals used in this study showed any overt behavioural abnormalities | minor inhibition | no effect | did not exhibit any inhibitory effects | around 2 μM | ~6 µM | did not exhibit any inhibitory effects | did not exhibit any inhibitory effects | four out of six rats | three out of six rats | –
O=C(Nc1cccnn1)N1CCC(=Cc2cccc(Oc3ccc(C(F)(F)F)cn3)c2)CC1 [PF‐04457845] | – | – | – | – | – | – | – | – | – | – | – | 28.0 ± 3.9%
